# Test results: ChEMBL document CHEMBL1765003, “Discovery of (1S,2R,3R)-2,3-dimethyl-2-phenyl-1-sulfamidocyclopropanecarboxylates: novel and highly selective aggrecanase inhibitors” (J Med Chem, 2011); call rule not given here
# Legend:
# Cytochrome P450 3A4 = Cytochrome P450 3A4 (Homo sapiens, UniProt P08684); experiment: Inhibition of CYP3A4 at up to 50 uM; assay type: ADME
# Cytochrome P450 2C19 = Cytochrome P450 2C19 (Homo sapiens, UniProt P33261); experiment: Inhibition of CYP2C19 at up to 50 uM; assay type: ADME
# [1] = target: Disintegrin and metalloproteinase domain-containing protein 17 (Homo sapiens, UniProt P78536); experiment: Inhibition of human recombinant TACE after 60 mins by fluorescence plate reader
# How it was run: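 rh-TACE at 80 ng/mL with 10 μM MCA-Pro-Leu-Ala-Gln-Ala-Val-Dpa-Arg-Ser-Ser-Ser-Arg-NH₂, in 100 mM Tris-HCl pH 7.5, 150 mM NaCl, 10 mM CaCl₂, 0.05% Brij-35. Inhibitor preincubated for 15 min at 25 °C. Fluorescence (ex 325/em 405 nm) read at 60 min. IC50 from three linear-range points; mean of ≥2.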
# Interstitial collagenase = target: T1, Interstitial collagenase (Homo sapiens, UniProt P03956); experiment: Inhibition of human recombinant MMP1 after 60 mins by fluorescence plate reader
# T1 sequence (P03956 whole entry): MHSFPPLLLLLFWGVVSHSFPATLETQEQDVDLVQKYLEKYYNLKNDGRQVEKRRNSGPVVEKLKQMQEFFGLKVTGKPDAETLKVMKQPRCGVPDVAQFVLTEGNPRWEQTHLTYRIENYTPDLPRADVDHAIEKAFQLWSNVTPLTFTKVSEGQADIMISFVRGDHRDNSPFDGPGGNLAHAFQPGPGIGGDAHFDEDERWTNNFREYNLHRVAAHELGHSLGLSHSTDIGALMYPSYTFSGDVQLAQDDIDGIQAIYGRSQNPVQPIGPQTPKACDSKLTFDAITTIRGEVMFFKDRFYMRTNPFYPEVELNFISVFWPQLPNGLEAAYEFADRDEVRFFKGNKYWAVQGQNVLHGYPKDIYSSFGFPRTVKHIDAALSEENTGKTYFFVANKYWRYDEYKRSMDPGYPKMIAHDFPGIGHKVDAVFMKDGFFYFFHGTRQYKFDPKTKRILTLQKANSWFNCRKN
# How it was run: (§1)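 Recombinant human enzyme at 20 ng/mL with 10 μM MOCAc-Lys-Pro-Leu-Gly-Leu-A2pr(Dnp)-Ala-Arg-NH₂, in 100 mM Tris-HCl pH 7.5, 150 mM NaCl, 10 mM CaCl₂, 0.05% Brij-35. Enzyme pretreated with inhibitor for 15 min at 25 °C, then substrate added. Fluorescence (ex 325, em 405 nm) read at 60 min. IC50 taken from three points in the linear range; mean of ≥2 determinations.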
# [2] = target: Matrix metalloproteinase-14 (Homo sapiens, UniProt P50281); experiment: Inhibition of human recombinant MMP14 after 60 mins by fluorescence plate reader; how it was run: as §1
# [3] = target: T2, A disintegrin and metalloproteinase with thrombospondin motifs 5 (Homo sapiens, UniProt Q9UNA0); experiment: Inhibition of human recombinant aggrecanase 2 after 150 mins by fluorescence plate reader
# T2 sequence (Q9UNA0 whole entry): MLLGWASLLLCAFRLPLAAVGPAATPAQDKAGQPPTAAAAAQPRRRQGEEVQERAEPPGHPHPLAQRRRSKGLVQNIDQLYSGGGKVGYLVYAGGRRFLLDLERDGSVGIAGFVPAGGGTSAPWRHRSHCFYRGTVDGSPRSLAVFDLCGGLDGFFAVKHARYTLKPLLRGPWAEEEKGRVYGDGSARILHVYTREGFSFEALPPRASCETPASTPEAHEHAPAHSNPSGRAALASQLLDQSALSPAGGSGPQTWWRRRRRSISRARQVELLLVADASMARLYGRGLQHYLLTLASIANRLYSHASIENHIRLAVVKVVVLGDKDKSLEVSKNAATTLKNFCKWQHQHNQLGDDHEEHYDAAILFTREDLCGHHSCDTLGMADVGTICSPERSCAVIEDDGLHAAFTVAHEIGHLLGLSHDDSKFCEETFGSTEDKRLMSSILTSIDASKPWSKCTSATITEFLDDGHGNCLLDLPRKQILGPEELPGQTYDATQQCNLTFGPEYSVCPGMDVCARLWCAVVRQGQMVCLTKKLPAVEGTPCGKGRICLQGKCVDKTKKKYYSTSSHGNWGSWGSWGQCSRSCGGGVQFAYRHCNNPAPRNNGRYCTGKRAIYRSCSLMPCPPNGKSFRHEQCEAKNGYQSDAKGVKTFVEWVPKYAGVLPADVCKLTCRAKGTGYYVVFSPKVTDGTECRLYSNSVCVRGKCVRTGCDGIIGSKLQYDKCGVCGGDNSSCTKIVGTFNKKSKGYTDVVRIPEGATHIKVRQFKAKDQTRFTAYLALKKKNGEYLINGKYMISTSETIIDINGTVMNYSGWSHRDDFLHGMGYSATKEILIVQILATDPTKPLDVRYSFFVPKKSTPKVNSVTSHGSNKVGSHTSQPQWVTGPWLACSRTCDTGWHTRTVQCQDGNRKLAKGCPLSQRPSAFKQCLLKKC
# Cytochrome P450 2C9 = Cytochrome P450 2C9 (Homo sapiens, UniProt P11712); experiment: Inhibition of CYP2C9 at up to 50 uM; assay type: ADME
# Cytochrome P450 2D6 = Cytochrome P450 2D6 (Homo sapiens, UniProt P10635); experiment: Inhibition of CYP2D6 at up to 50 uM; assay type: ADME
# Cytochrome P450 1A2 = target: T3, Cytochrome P450 1A2 (Homo sapiens, UniProt P05177); experiment: Inhibition of CYP1A2 at up to 50 uM; assay type: ADME
# T3 sequence (P05177 whole entry): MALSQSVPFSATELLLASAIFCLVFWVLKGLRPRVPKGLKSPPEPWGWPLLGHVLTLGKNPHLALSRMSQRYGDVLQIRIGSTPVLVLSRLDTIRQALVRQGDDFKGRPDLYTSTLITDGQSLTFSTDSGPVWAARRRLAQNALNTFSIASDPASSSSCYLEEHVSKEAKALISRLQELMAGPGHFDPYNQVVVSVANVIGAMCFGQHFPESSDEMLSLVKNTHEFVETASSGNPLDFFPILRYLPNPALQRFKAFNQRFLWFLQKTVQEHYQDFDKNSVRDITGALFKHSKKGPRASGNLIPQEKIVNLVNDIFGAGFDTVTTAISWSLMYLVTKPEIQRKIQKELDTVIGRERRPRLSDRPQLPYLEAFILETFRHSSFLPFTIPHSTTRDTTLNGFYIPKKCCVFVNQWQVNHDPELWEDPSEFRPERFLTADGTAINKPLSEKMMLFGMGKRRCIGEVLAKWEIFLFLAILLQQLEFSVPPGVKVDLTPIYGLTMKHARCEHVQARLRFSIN
# Cytochrome P450 2A6 = target: T4, Cytochrome P450 2A6 (Homo sapiens, UniProt P11509); experiment: Inhibition of CYP2A6 at up to 50 uM; assay type: ADME
# T4 sequence (P11509 whole entry): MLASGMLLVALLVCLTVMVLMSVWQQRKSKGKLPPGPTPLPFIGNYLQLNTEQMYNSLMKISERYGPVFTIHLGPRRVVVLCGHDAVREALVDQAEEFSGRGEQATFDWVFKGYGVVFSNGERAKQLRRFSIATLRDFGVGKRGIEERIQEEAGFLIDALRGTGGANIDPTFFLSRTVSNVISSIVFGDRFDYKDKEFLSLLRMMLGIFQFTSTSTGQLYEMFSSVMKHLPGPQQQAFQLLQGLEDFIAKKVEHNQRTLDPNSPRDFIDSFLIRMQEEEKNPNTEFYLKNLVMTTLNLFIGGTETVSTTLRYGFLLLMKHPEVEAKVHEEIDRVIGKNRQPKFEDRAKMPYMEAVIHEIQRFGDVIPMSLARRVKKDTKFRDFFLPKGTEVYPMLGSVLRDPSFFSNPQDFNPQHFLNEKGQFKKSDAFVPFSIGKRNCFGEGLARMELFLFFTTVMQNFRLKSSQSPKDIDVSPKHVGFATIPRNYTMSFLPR
# [4] = Volume of distribution at steady state in Sprague-Dawley rat at 1 mg/kg, iv; assay type: ADME, organism-based; parameters: dose 1 mg/kg, route intravenous; conditions: in vivo, read-out: Vdss
# How it was run: (§2)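 Intravenous dose of 1 mg/kg. Blood sampled at 0.50, 1, 2, 4, 8 and 24 h. Plasma obtained by centrifugation at 10 000 rpm for 5 min and kept at −20 °C until analysis.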
# [5] = Clearance in Sprague-Dawley rat at 1 mg/kg, iv; assay type: ADME, organism-based; parameters: dose 1 mg/kg, route intravenous; conditions: in vivo; how it was run: as §2
# [6] = Half life in Sprague-Dawley rat at 10 mg/kg, po; assay type: ADME, organism-based; parameters: dose 10 mg/kg, route oral; conditions: in vivo
# [7] = Cmax in Sprague-Dawley rat at 10 mg/kg, po; assay type: ADME, organism-based; parameters: dose 10 mg/kg, route oral; conditions: in vivo
# [8] = AUC in Sprague-Dawley rat at 10 mg/kg, po; assay type: ADME, organism-based; parameters: dose 10 mg/kg, route oral; conditions: plasma
# Rattus norvegicus = experiment: Oral bioavailability in Sprague-Dawley rat at 10 mg/kg; assay type: ADME, organism-based; conditions: in vivo
# [9] = target: T5, A disintegrin and metalloproteinase with thrombospondin motifs 4 (Homo sapiens, UniProt O75173); experiment: Inhibition of human recombinant aggrecanase 1 after 150 mins by fluorescence plate reader
# T5 sequence (O75173 whole entry): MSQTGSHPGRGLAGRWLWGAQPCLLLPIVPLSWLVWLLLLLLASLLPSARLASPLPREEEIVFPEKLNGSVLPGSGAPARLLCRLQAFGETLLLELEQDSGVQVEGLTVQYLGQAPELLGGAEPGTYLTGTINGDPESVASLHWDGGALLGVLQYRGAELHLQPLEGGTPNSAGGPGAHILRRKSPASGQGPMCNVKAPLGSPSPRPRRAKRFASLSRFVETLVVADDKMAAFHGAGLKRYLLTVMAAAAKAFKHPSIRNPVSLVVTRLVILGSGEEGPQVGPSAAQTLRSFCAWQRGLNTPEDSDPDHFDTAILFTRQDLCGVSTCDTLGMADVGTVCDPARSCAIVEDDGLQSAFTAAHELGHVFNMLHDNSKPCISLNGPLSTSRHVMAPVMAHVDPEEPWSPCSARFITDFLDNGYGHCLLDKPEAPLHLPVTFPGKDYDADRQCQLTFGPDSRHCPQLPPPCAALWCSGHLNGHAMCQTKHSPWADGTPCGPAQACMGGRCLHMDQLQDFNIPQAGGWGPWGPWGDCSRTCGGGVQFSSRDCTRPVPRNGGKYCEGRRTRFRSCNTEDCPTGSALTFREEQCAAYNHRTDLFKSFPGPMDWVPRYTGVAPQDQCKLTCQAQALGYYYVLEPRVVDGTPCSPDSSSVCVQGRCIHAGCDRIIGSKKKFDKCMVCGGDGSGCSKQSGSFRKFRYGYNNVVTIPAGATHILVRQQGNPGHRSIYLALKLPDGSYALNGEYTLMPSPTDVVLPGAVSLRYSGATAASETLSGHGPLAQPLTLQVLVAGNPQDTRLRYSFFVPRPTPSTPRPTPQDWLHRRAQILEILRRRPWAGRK
# Stromelysin-1 = Stromelysin-1 (Homo sapiens, UniProt P08254); experiment: Inhibition of human recombinant MMP3 after 60 mins by fluorescence plate reader
# How it was run: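 rh-MMP-3 at 40 ng/mL with 10 μM MOCAc-Arg-Pro-Lys-Pro-Val-Glu-Nva-Trp-Arg-Lys(Dnp)-NH₂, in Tris-HCl pH 7.5/NaCl/CaCl₂/Brij-35 buffer. Inhibitor preincubated for 15 min at 25 °C. Fluorescence (ex 325/em 405 nm) read at 60 min. IC50 from three central linear points; at least two determinations averaged.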
# [10] = target: Matrix metalloproteinase-9 (Homo sapiens, UniProt P14780); experiment: Inhibition of human recombinant MMP9 after 60 mins by fluorescence plate reader
# How it was run: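 rh-MMP-9 at 4 ng/mL with 10 μM MOCAc-Pro-Leu-Gly-Leu-A2pr(Dnp)-Ala-Arg-NH₂, in 100 mM Tris-HCl pH 7.5, 150 mM NaCl, 10 mM CaCl₂, 0.05% Brij-35. Enzyme and inhibitor preincubated for 15 min at 25 °C before substrate. Fluorescence (ex 325/em 405 nm) read at 60 min. IC50 from three linear-range points; ≥2 runs averaged.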
# Collagenase 3 = Collagenase 3 (Homo sapiens, UniProt P45452); experiment: Inhibition of human recombinant MMP13 after 60 mins by fluorescence plate reader
# How it was run: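 rh-MMP-13 at 40 ng/mL with 5 μM 7-MCA-Pro-CHA-Gly-NVal-His-Ala-DPA, in Tris-HCl pH 7.5/NaCl/CaCl₂/0.05% Brij-35. Pretreatment with inhibitor for 15 min at 25 °C, then substrate started the reaction. Fluorescence (ex 325/em 405 nm) read at 60 min. IC50 from three central linear points, averaged over ≥2 determinations.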
# Chain of Cytochrome P450 2C9 (P11712 whole entry): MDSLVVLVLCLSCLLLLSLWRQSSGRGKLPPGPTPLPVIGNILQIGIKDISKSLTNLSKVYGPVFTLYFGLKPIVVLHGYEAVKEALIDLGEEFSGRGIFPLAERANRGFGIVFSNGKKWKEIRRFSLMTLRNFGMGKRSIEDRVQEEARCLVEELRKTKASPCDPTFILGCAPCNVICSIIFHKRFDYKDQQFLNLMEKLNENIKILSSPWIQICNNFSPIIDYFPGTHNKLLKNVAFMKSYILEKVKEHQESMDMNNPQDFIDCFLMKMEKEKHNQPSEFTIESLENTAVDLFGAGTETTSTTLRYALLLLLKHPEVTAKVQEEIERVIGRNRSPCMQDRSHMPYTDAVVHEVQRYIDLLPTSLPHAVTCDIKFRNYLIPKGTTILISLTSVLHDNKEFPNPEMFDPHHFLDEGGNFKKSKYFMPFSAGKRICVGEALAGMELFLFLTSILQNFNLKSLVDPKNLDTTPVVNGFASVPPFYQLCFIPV
# Chain of Stromelysin-1 (P08254 whole entry): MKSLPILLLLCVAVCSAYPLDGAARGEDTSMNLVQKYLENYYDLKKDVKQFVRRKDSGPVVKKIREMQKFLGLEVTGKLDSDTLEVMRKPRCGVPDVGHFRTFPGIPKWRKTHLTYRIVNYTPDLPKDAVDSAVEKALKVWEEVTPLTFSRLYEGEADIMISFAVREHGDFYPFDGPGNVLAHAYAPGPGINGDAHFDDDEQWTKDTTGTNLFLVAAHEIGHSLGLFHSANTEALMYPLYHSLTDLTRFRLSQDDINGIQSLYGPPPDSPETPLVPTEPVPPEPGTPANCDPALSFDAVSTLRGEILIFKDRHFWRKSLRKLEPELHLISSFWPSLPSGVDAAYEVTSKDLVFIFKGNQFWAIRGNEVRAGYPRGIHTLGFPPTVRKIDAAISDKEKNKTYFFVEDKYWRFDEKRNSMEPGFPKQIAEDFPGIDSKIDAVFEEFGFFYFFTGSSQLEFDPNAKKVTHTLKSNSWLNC
# Chain of Cytochrome P450 3A4 (P08684 whole entry): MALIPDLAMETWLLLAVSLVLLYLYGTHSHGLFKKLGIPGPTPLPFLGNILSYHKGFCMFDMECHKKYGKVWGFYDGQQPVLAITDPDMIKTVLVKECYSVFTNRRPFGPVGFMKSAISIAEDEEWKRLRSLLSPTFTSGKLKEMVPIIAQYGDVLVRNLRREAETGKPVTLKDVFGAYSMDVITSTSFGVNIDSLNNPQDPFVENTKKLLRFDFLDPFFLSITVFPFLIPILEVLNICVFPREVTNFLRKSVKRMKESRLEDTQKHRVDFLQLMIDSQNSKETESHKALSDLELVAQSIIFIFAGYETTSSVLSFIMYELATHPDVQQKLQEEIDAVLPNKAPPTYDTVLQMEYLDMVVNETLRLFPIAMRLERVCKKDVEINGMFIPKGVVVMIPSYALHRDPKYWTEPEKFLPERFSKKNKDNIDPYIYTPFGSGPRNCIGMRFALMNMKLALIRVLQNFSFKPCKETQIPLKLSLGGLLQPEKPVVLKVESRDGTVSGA
# Chain of Cytochrome P450 2C19 (P33261 whole entry, the tested form may be a part): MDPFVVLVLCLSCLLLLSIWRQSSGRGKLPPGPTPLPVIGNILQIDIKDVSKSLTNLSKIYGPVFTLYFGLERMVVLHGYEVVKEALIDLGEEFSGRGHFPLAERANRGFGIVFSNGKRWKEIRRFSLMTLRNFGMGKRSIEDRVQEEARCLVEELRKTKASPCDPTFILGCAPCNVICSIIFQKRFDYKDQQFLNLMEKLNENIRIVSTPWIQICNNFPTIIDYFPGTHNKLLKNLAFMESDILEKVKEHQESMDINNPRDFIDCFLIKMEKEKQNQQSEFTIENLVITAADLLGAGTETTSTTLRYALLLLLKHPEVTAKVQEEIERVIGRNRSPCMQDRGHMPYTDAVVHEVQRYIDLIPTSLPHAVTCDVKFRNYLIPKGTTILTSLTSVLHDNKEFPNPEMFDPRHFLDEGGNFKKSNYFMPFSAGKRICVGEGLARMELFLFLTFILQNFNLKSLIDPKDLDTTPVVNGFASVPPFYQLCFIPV
# Chain of Disintegrin and metalloproteinase domain-containing protein 17 (P78536 whole entry, the tested form may be a part): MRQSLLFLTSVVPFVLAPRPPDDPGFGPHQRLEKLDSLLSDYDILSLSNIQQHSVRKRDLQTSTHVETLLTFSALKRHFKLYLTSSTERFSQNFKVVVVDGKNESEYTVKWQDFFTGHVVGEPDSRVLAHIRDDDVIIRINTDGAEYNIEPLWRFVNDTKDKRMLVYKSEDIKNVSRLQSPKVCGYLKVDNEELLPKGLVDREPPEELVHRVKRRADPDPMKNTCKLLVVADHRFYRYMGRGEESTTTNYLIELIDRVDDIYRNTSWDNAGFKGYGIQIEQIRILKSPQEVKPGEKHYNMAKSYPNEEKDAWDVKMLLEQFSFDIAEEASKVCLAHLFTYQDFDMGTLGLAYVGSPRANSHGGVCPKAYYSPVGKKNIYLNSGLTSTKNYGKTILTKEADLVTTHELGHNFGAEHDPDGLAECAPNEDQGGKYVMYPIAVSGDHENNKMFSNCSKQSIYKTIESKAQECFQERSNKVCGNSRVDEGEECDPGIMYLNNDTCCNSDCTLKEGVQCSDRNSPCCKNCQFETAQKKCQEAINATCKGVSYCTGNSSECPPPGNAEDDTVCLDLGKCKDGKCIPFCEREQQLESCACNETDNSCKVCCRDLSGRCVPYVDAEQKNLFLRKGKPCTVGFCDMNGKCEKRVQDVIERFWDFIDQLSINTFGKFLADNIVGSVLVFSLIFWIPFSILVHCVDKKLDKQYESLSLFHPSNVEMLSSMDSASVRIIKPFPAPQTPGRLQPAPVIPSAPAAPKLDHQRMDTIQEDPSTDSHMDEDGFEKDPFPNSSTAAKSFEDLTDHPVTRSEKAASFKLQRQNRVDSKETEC
# Chain of Cytochrome P450 2D6 (P10635 whole entry): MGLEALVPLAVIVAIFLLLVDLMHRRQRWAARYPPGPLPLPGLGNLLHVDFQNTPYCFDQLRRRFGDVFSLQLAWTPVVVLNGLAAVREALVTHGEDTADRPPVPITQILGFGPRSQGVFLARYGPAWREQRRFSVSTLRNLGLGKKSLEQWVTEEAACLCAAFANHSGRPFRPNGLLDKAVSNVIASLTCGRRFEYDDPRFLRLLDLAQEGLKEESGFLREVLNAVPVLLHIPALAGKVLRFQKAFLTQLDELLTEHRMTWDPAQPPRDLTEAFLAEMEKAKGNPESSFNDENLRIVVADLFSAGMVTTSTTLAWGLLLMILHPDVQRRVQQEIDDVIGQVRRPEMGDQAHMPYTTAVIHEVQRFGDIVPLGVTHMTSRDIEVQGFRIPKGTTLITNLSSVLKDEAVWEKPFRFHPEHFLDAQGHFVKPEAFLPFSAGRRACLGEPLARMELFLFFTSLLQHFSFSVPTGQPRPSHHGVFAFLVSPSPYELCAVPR
# Chain of Matrix metalloproteinase-9 (P14780 whole entry): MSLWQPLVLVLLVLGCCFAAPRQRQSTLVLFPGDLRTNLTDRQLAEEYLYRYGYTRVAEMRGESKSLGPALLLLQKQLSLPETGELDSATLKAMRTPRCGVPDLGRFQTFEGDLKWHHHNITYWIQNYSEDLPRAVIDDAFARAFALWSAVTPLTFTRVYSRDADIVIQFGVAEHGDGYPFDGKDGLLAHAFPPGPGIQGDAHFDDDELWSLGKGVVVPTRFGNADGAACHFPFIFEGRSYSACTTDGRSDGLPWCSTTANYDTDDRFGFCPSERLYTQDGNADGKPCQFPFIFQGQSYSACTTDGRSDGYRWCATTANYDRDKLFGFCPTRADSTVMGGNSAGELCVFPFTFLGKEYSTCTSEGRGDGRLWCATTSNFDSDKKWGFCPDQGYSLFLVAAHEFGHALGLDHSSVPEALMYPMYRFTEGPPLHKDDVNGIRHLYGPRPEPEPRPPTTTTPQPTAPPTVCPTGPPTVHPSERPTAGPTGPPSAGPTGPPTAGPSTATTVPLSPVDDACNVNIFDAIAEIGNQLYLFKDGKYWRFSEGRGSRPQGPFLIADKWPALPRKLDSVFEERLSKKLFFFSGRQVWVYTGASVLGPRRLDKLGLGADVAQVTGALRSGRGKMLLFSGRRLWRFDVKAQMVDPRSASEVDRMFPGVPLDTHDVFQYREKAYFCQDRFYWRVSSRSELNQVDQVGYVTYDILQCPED
SMILES,inhibition (INH) (Cytochrome P450 3A4),inhibition (INH) (Cytochrome P450 2C19),IC50 [1] [nM],IC50 (Interstitial collagenase) [nM],IC50 [2] [nM],IC50 [3] [nM],inhibition (INH) (Cytochrome P450 2C9),inhibition (INH) (Cytochrome P450 2D6),inhibition (INH) (Cytochrome P450 1A2),inhibition (INH) (Cytochrome P450 2A6),Vd [4] [L/kg],clearance [5] [mL/min/kg],half-life [6] [h],Cmax [7] [µM],AUC [8] [µM·h],F (Rattus norvegicus) [%],IC50 [9] [nM],IC50 (Stromelysin-1) [nM],IC50 [10] [nM],IC50 (Collagenase 3) [nM]
C[C@@H]1[C@](C)(c2ccccc2)[C@]1(NS(=O)(=O)N1CCn2c(nc3cc(F)ccc32)C1)C(=O)O,Not Active,Not Active,> 10000,> 10000,> 10000,14,Not Active,Not Active,Not Active,Not Active,0.7,10,2,17.4,76.9,196,,,,
C[C@@H]1[C@H](c2ccccc2)[C@]1(NS(=O)(=O)c1ccc(-n2cc(Cl)cn2)s1)C(=O)O,,,,,3.9,,,,,,,,,,,,4,68,58,3.4
